# From PubChem BioAssay
# Shown are actives, neighbours in structure and some others; about 6.8% of the full set was active somewhere.
# HER2 expr 66K = inhibitors of Her2 protein expression, primary screen, SKBR-3 cells, AlphaScreen, 66K library; SKBR-3 HER2 protein level, 18-24 h; hits give low values; HER2 level % of control, % at 10 µM; hit rate 0.69% among 65,000;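 active = HER2 level under 5% of the carrier-only control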;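 note: 100% = DMSO carrier and 0% = 500 nM PU-H71 HSP90 inhibitor; lower value means stronger loss of Her2 protein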
# HEK293 NFkB inh = inhibitors of PMA/ionomycin-induced NF-kB reporter, primary screen, antigen receptor NF-kB inhibitor project, cell-based, HEK-293 luciferase reporter, luminescence; inhibition, % at 3 µM; HEK-293 NF-kB luciferase reporter; AID 465, 2006; hit rate 0.21% among 62,000;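 active = inhibition above the mean of all tested compounds plus 3 SD, cut at about 40% in these data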;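 note: 0% = stimulated DMSO wells and 100% = 10 µM reference inhibitor 5653914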
#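 Material: HEK-293 cells with stable firefly luciferase reporter driven by four HIV NF-kB elements / Also added: PMA plus ionomycin mix as NF-kB-activating stimulus / Compound dosing: 3 µM once, 0.30% DMSO / Times: 1 h pretreatment, 16 h stimulation, 37 °C / Signal: luminescence / Evaluation: per-plate % inhibition versus controls / Benchmarks: DMSO and 10 µM reference inhibitor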
# M1 agonist = M1 muscarinic receptor agonists, primary screen, CHO-M1 cells, Fluo-4 calcium, agonist mode; Fluo-4 calcium fluorescence; hits give high values; B-score at 10 µM; hit rate 3% among 64,000; AID 626, 2007;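 active = fluorescence rise, raw or as B-score row- and column-corrected plate score, outside the 99.7% band of its plate's samples, either direction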
# Cdc25B block = inhibitors of Cdc25B phosphatase catalytic domain, primary screen, biochemical, OMFP fluorescence. recombinant Cdc25B, OMFP fluorescence Ex485/Em525. inhibition, %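 (compounds tested at 10 µM final in the well)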. M-phase inducer phosphatase 2 (Homo sapiens), P30305. hit rate 0.1% among 65,000. AID 368, 2006; in the data active = inhibition above about 50%
# Target sequence (P30305 whole entry, looked up, the tested form may be a part): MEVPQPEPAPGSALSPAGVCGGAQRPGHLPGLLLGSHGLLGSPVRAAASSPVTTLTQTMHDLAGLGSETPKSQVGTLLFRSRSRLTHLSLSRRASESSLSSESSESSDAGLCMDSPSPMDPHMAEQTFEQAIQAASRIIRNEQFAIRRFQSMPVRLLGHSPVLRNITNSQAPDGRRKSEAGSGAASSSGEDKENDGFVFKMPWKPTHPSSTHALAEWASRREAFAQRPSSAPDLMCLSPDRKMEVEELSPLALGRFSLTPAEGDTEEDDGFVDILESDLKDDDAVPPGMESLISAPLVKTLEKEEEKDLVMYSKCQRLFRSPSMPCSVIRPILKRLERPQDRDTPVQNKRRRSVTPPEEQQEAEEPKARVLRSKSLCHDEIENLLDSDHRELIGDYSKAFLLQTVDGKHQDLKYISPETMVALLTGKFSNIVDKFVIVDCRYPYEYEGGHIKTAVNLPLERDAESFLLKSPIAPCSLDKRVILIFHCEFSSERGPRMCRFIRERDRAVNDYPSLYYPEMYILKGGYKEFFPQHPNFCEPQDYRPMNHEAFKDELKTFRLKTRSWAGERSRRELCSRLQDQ
# MKP-1 inh = MKP-1 phosphatase inhibitors, primary screen, biochemical, in vitro; inhibition, %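 (compounds tested at a single concentration somewhere between 10 and 100 µM)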; recombinant MKP-1, OMFP hydrolysis fluorescence; hit rate 0.15% among 65,000; AID 374, 2006; Dual specificity protein phosphatase 1 (Homo sapiens), P28562;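 active = inhibition above about 50%, limit read from the data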;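 note: 0% = DMSO max control wells and 100% = wells with enzyme stopped by NaOH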
# M1 antag = antagonists of rat M1 muscarinic receptor | CHO-M1 cells, Fluo-4 calcium, ACh EC80 antagonist mode; hits give low values | hit rate 3.4% among 64,000 | B-score at 10 µM | AID 628, 2007;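 active = calcium fluorescence response, raw or row-and-column corrected B-score, differing from the plate sample mean either way at a set confidence level, mostly lower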
# M1 antag confirm = rat M1 muscarinic receptor antagonists, confirmation, CHO cells, Fluo-4 calcium, duplicate; shares compounds with M1 antag; ACh EC80 antagonism; hits give low values; calcium response (max-min fluorescence) at 10 µM; hit rate 43% among 1,700; AID 677, 2007;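 active = calcium response below the same-plate mean of wells given acetylcholine alone at its 80%-effect dose, minus 3 SD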;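 note: raw fluorescence intensity difference in arbitrary instrument units and not normalized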
# mGluR4 antag = human mGluR4 response to M1 antagonist hits, M1 allosteric modulator project, cell-based, antagonist mode, secondary assay 1; shares compounds with M1 antag; AID 678, 2007; hit rate 0.9% among 1,700; fluorescence response (max-min) at 10 µM; CHO-mGluR4 calcium flux, Fluo-4 fluorescence, glutamate EC80; hits give low values;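 active = fluorescence response below the plate's average for near-maximal glutamate wells, less 3 SD of those wells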;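 note: raw unnormalized fluorescence span taken in the window right after glutamate addition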
# Numbers without * were called inactive; . = no result shown.
SMILES,HER2 expr 66K,HEK293 NFkB inh,M1 agonist,Cdc25B block,MKP-1 inh,M1 antag,M1 antag confirm,mGluR4 antag
CC(=O)NC1(C(F)(F)F)C(=O)NC(C)=C1C#N (configuration not stated),142,14,-0.24,-12,0,0.4,.,.
Clc1ccc(CSC2=NCCCN2)cc1Cl,-17*,27,0.1,-8,4,-4*,355*,213
CC1CCCN(Cc2nc3c(c(=O)n(C)c(=O)n3C)n2Cc2c(F)cccc2Cl)C1 (configuration not stated),67,7,0.58,-31,15,-1*,653,200
Cc1cc2ncn(C(=O)c3c(-c4ccccc4Cl)noc3C)c2cc1C,76,-1,-1.3,-9,14,-5.5*,264*,213
Cn1c(N)c(C(=O)c2cc(-c3ccccn3)nc3ccccc23)c(=O)[nH]c1=O,84,1,-0.27,-3,-8,0.19,.,.
CCN1CCCC1CNC(=O)c1cc2c(-c3ccc(Cl)cc3)nn(C)c2s1 (configuration not stated),83,12,0.33,-7,0,-4*,430,200
Cc1ccc(S(=O)(=O)NC2=NCN(C3CCCCC3)CN2)cc1,58,12,-0.015,-13,1,-0.52,.,.
COc1cccc(CNC(=O)CCn2c(=O)oc3ccccc32)c1,82,14,-0.32,-6,-4,-3.5*,538,253
CC(=O)C1C(c2ccc(OC(F)F)cc2)NC(=O)NC1(O)C(F)(F)F (configuration not stated),99,6,-0.068,5,6,0.31,.,.
COc1ccc(-n2nc(C(=O)N3CCCCC3)c3ccccc3c2=O)cc1,108,9,0.21,3,-2,0.65,.,.
Cc1cc2nc(NC3=NCN(CCCN4CCOCC4)CN3)nc(C)c2cc1C,106,8,0.37,4,0,-14*,22*,189
O=C(CCN1CCN(c2ccccc2F)CC1)Nc1ccccc1F,117,7,-0.21,-9,-1,-0.51,.,.
CN(C(=O)COC(=O)c1nc(-c2ccccc2)n(-c2ccccc2)n1)C1CCS(=O)(=O)C1 (configuration not stated),112,12,0.33,-8,16,-4.8*,231*,211
O=C(Nn1cnnc1)c1ccccc1CCc1ccccc1,121,15,.,4,24,.,.,.
O=c1c2c(nc3n1CCCCC3)-c1ccccc1CC21CCCC1,102,10,-0.89,-5,-30,-8.2*,314*,264
Cc1cc(F)c(F)c(C(=O)N2CCN(C)CC2)c1Cl,97,15,-0.28,-5,-1,-0.022,.,.
COc1ccc(C2NC(=O)NC(O)(C(F)(F)F)C2C(=O)c2ccc(C)cc2)cc1 (configuration not stated),89,11,-0.11,2,9,-6.3*,93*,241
COc1cc(NC(=O)Cc2nn(C)c(=O)c3ccccc23)cc(OC)c1,67,23,0.79,-2,7,-1,.,.
CCOc1ccc(C(=O)Nc2c(C(N)=O)oc3ccccc23)cc1,79,-8,1.2,-11,28,-0.52,.,.
COc1c(C)cc(Br)cc1C(=O)O,87,13,0.48,-1,-8,-13*,710,203
